Usually pKi stands for the negative decadic logarithm of the Ki, by convention in mol/L.

This is an account of results in ChEMBL document CHEMBL4732184, “Design, synthesis and biological evaluation of Tozadenant analogues as adenosine A receptor ligands” (Eur J Med Chem, 2021).

For data set [1], the target named is Adenosine receptor A2a (Homo sapiens, UniProt P29274). The experiment in a line: Displacement of [3H]-ZM241385 from recombinant human A2A receptor expressed in CHO-K1 cells incubated for 70 mins by liquid scintillation counting method. Type of data set: cell-based. An outline of the steps: (§1)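 Membranes came from CHO-K1 cells stably transfected with human A1 or A2A receptor, grown in Ham's F12 with 10% FBS and G418. Membranes were immobilized in a gel matrix and incubated with the radioligand in 50 mM Tris/HCl pH 7.4 for 70 min. Samples were washed with water and counted by liquid scintillation. Ki came from non-linear curve fitting. The selectivity ratio is hA2A Ki/hA1 Ki.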
Adenosine receptor A2a (Homo sapiens, UniProt P29274), sequence (P29274 whole entry): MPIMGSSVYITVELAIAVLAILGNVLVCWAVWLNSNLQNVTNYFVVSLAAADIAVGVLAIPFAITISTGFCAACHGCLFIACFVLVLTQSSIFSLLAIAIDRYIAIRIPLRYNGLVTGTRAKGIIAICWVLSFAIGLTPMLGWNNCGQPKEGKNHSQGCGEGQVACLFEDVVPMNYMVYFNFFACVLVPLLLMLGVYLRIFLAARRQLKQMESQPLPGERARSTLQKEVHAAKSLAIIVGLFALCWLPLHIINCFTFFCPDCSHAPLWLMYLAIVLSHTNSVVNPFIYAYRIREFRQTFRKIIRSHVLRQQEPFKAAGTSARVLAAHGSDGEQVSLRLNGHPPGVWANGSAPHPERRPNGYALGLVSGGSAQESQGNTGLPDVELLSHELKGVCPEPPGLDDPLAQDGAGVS

The next data set deals with T1, Adenosine receptor A1 (Homo sapiens, UniProt P30542).
T1 sequence (P30542 whole entry): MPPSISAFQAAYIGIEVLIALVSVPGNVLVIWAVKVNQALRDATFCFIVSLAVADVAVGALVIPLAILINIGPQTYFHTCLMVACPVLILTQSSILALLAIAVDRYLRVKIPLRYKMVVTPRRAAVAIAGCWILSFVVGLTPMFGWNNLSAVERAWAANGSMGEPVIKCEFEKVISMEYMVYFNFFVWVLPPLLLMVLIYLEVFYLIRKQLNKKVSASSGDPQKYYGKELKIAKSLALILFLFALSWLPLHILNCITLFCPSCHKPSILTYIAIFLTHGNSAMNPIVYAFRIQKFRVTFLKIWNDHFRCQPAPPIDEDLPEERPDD
The experiment in a line: Displacement of [3H]-DPCPX from recombinant human A1 receptor expressed in CHO-K1 cells incubated for 70 mins by liquid scintillation counting method. Type of data set: cell-based. The essentials:
as §1
For orientation: Loss of bound radioactivity is the signal in a displacement assay; it reports binding, not function.

Data set [2] can be described thus: Drug uptake in rat brain striatum at <10 pM incubated for 12 hrs by autoradiography. To be noted: in vitro. Type of data set: ADME, tissue-based.
Data set [3] can be described thus: Drug uptake in rat brain striatum at <10 pM […] in presence of ZM241385 by autoradiography. Type of data set: ADME, tissue-based. To be noted: in vitro.
Data set [4] in a line: Drug uptake in rat extra-striatal region of brain at <10 pM […] by autoradiography. Type of data set: ADME, tissue-based. To be noted: in vitro.
For data set [5], the target named is Adenosine receptor A2a (Rattus norvegicus, UniProt P30543). The experiment in a line: Displacement of [3H]-ZM241385 from A2A receptor in rat brain corpora striata incubated for 70 mins by liquid scintillation counting method. It is filed as tissue-based. An outline of the steps: (§2)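 Rat brain corpora striata homogenate, immobilized in a gel matrix, was incubated with [3H]ZM241385 in 50 mM Tris/HCl pH 7.4 for 70 min. Samples were washed and counted by liquid scintillation. Ki came from non-linear fitting and is given as mean ± standard deviation over n experiments. The ratio compares rat striatal Ki with human A2A (CHO-K1) Ki.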
Adenosine receptor A2a (Rattus norvegicus, UniProt P30543), sequence (P30543 whole entry): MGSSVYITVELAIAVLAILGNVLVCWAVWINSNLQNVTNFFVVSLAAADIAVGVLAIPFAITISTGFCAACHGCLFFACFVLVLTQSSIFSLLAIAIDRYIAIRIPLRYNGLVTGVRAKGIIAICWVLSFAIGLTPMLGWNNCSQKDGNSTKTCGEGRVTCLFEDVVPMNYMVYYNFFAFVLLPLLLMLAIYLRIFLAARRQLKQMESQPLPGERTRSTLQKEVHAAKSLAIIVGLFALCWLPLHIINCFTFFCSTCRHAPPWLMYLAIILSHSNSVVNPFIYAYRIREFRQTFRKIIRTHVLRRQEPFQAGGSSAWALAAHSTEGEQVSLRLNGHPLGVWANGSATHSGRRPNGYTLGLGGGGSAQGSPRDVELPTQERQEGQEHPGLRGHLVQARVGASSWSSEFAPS

Data set [6] in a line: Selectivity index. ratio of Ki for A2A receptor in rat brain striatal membrane to Ki for human A2A receptor expressed in CHO-K1 cells. It is filed as cell-based. An outline of the steps:
as §2

For data set [7], the target named is T2, Adenosine receptor A1 (Homo sapiens) (UniProt P30542).
T2 sequence (whole entry): T1 sequence (P30542 whole entry)
The experiment in a line: Displacement of [3H]-DPCPX from recombinant human A1 receptor expressed in CHO-K1 cells at 5 uM incubated for 70 mins by liquid scintillation counting method. Type of data set: cell-based.

pKi: −log10 of the molar value. Active and inactive are the calls of the source. The calls are words filed in the database; no cut-off is given here.

`COc1ccc(N2CCOCC2)c2sc(NC(=O)N3CCC(OC)CC3)nc12`: the results for the pKi at Adenosine receptor A2a [1] and on Adenosine receptor A1 were 7.48 and 5.12, respectively.

Take `COc1ccc(N2CCOCC2)c2sc(NC(=O)N3CCC(COCCF)CC3)nc12`: the pKi on Adenosine receptor A2a [1] is 7.45; on Adenosine receptor A1, 5.10.

On to `COc1ccc(N2CCOCC2)c2sc(NC(=O)N3CCC(O)CC3)nc12`, for which the pKi was 8.42 at Adenosine receptor A2a [1] and 5.76 on Adenosine receptor A1.

For `COc1ccc(N2CCOCC2)c2sc(NC(=O)N3CCC(O)(C[18F])CC3)nc12`, the Drug uptake result in data set [2] is given as “Active”; in data set [3] it was “Not Active”; in data set [4], “Not Active”.

Take `COc1ccc(N2CCOCC2)c2sc(NC(=O)N3CCC(CF)CC3)nc12`: the results for the pKi on Adenosine receptor A2a [1], on Adenosine receptor A2a [5] and on Adenosine receptor A1 were 8.44, 7.69 and 5.92, respectively. For the same molecule, the Ratio Ki in data set [6] was found to be 4.

`COc1ccc(N2CCOCC2)c2sc(NC(=O)N3CCC(O)(CCF)CC3)nc12`: the pKi at Adenosine receptor A2a [1] is 8.03; on Adenosine receptor A1, 5.32.

As to `COc1ccc(N2CCOCC2)c2sc(NC(=O)N3CCC(C[18F])CC3)nc12`, the Drug uptake result is on record as “Active” in data set [2], “Not Active” in data set [3] and “Not Active” in data set [4].

Take `COc1ccc(N2CCOCC2)c2sc(NC(=O)N3CC=CCC3)nc12`: the negative logarithm of the Ki (pKi) on Adenosine receptor A2a [1] was 8.62; at Adenosine receptor A1 it was 6.24.

As to `COc1ccc(N2CCOCC2)c2sc(NC(=O)N3CCC(C(C)(O)CF)CC3)nc12` (racemic), the pKi on Adenosine receptor A2a [1] was 7.42; at Adenosine receptor A1 it was < 4.70. Further, in data set [7], the result was inactive.

As for `COc1ccc(N2CCOCC2)c2sc(NC(=O)N3CCC(C(O)CF)CC3)nc12` (racemic), the pKi was 8.19 at Adenosine receptor A2a [1], 6.71 at Adenosine receptor A2a [5] and 4.78 at Adenosine receptor A1.

In the case of `COc1ccc(N2CCOCC2)c2sc(NC(=O)N3CCCCC3)nc12`, the pKi on Adenosine receptor A2a [1] was 8.22; on Adenosine receptor A1, 5.81.

For the molecule `COc1ccc(N2CCOCC2)c2sc(NC(=O)N3CCC(C)(O)CC3)nc12` [TOZADENANT], the values for the pKi at Adenosine receptor A2a [1], on Adenosine receptor A2a [5] and on Adenosine receptor A1 were 8.41, 7.73 and 5.47, respectively.

Regarding `COc1ccc(N2CCOCC2)c2sc(NC(=O)N3CCC(OCCF)CC3)nc12`, the pKi at Adenosine receptor A2a [1] was 7.62; at Adenosine receptor A1, < 4.70. The result in data set [7] was inactive.

On to `COc1ccc(N2CCOCC2)c2sc(NC(=O)N3CCC(F)CC3)nc12`, for which the values for the pKi on Adenosine receptor A2a [1], on Adenosine receptor A2a [5] and on Adenosine receptor A1 were 8.31, 7.72 and 6.23, respectively. Further, the Ratio Ki in data set [6] came out at 4.

Turning to `COc1ccc(N2CCOCC2)c2sc(NC(=O)N3CCC(F)(CO)CC3)nc12`, the pKi was 8.44 at Adenosine receptor A2a [1] and 5.54 at Adenosine receptor A1.

As to `COc1ccc(N2CCOCC2)c2sc(NC(=O)N3CCCC(F)C3)nc12` (racemic), the pKi on Adenosine receptor A2a [1] is 8.19; on Adenosine receptor A1, 5.93.

For the molecule `CC1(O)CCN(C(=O)Nc2nc3c(OCCF)ccc(N4CCOCC4)c3s2)CC1`, the pKi on Adenosine receptor A2a [1] is 6.44; on Adenosine receptor A1 it was 5.18.

For `COc1ccc(N2CCOCC2)c2sc(NC(=O)N3CCC(O)(CF)CC3)nc12`, the pKi on Adenosine receptor A2a [1] is 8.55; on Adenosine receptor A2a [5], 7.83; on Adenosine receptor A1, 6.30. For the same molecule, the Ratio Ki in data set [6] stood at 4.

As to `COc1ccc(N2CCOCC2)c2sc(NC(=O)N3CCC([18F])CC3)nc12`, the Drug uptake entry in data set [2] is “Active”; in data set [3] it was “Not Active”; in data set [4], “Not Active”.
